Screens (PubChem)
CAL PDZ FP-1 – inhibitors of human CAL PDZ peptide binding; Q9HD26; inhibition, % at 20 µM; purified CAL PDZ, TMR-peptide fluorescence polarization, 1 h; AID 504414; 0.02% of 330,000 active;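 active = highest replicate inhibition of at least 40%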;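 note: plate controls were DMSO neutral control wells for no effect and unlabeled competitor peptide control wells for full effect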
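Material: tagged CAL PDZ protein CerCALP, purified; buffer or medium: sodium phosphate/NaCl buffer pH 7.4 with TCEP, IgG, Thesit; also added: fluorescent TMR peptide probe; schedule: 1 h incubation at room temperature before polarization reading; technique: fluorescence polarization from S- and P-plane intensities, G-factor corrected; control set: unlabelled peptide and DMSO controls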
CAL PDZ FP-2 – blocks peptide binding to the human CAL PDZ domain | 0.92% of 300,000 active | Q9HD26 | purified CAL PDZ, TMR-peptide fluorescence polarization, 1 h | AID 602252 | inhibition, % at 24.9 µM;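 active = mean inhibition of at least 30% with at least half of replicates also reaching 30%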;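 note: 0% = DMSO neutral control and 100% = excess unlabeled competitor peptide PRC23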
Cneo AK release – Cryptococcus neoformans lysis via adenylate kinase release; 0.2% of 360,000 active; AID 651654; C. neoformans lysis, adenylate kinase release luminescence, 4 h; normalised: neutral wells 0, clomiphene wells 100; lysis activity, % at 15 µM;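 active = mean lysis activity across replicates of at least 80%, whatever share of replicates individually reach that level; inactive = mean lysis activity below 80%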
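Material – log-phase Cryptococcus neoformans yeast cells · Input – 5 × 10^6 yeast cells/mL · Medium – fresh YPD growth medium · Doses – single compound concentration per well · Timing – static 4 h at 37 °C with compound, 1 h detection · Detection – adenylate kinase release luminescence · Read-out – signal increase indicating cell lysis · Control set – Clomiphene as positive lysis control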
PglD DTNB – PglD (C. jejuni) enzyme inhibition; inhibition, % at 12.5 µM; purified PglD enzyme, DTNB colorimetric CoA detection; 0.098% of 360,000 active; AID 602405; in the data active = inhibition above about 16%, passing the limit was not always enough
miR-122 sensor – blocks miR-122 activity in Huh7 sensor cells; Huh7 miR-122 Renilla luciferase sensor, 48 h; neutral wells = 0, positive control = 100; activation (reporter increase), % at 12.5 µM; 0.3% of 340,000 active; AID 602342;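 active = mean replicate activation score at least 90 and every replicate individually at or above 90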;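 note: higher luciferase means less miR-122 activity so hits act as miR-122 inhibitors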
* = called active by the depositor; nt = no result given; [ ] = dose if it differs, or a comment. This is a sample that favours compounds with a hit; in the whole collection about 1.1% have one here.

SMILES | CAL PDZ FP-1 | CAL PDZ FP-2 | Cneo AK release | PglD DTNB | miR-122 sensor
CCOCCCNC(=O)CN1CCN(Cc2ccc(Cl)cc2)C1=O | -0.7 | -3.6 | -0.1 | -3.1 | -3.2
O=C(c1cnccn1)N1CCc2ccccc2C1 | 0.3 | -1.2 | -1.0 | -9.0 | -6.0
Cc1ccc(O)c(NC(=O)c2cccc(S(=O)(=O)N3CCCCC3)c2)c1 | -1.1 | -0.5 | 0.4 | 3.0 | 112.9*
O=C1CC(c2ccc3c(c2)OCCO3)Oc2ccc([N+](=O)[O-])cc21 (stereo unspecified) | 0.4 | 79.2* | -2.6 | -2.5 | -6.3
COc1ccc(OCc2nnc(SCC(=O)Nc3ccccc3C#N)o2)cc1 | 0.4 | 53.8* | -3.8 | 0.6 | -9.2
O=C(CCCOc1ccc(Cl)cc1)NC1CCCCC1 | -0.4 | 0.3 | -2.5 | -1.3 | 2.3
COc1ccc(S(=O)(=O)Nc2ccc(C(F)(F)F)cc2)cc1OC | -0.6 | 0.1 | -0.1 | 4.1 | 127.9*
CN1CCN(c2nc3c(c(=O)[nH]c(=O)n3C)n2Cc2ccccc2F)CC1 | -0.6 | 51.5* | -4.7 | -4.8 | 0.6
COc1ccc(NS(=O)(=O)c2cc(C(=O)OC(C)C(=O)N3CCOCC3)ccc2Cl)cc1 (stereo unspecified) | -1.4 | -4.6 | nt | nt | nt
C[C@H](CO)N1C[C@H](C)[C@@H](CN(C)Cc2ccc(C(F)(F)F)cc2)Oc2ccc(N(C)C)cc2C1=O | nt | nt | nt | nt | 98.0*[16.7 µM]
CCC(=O)N1[C@@H]2c3cccc(=O)n3C[C@H]1[C@H](CO)[C@H]2C(=O)NCc1ccccc1 | nt | nt | 93.2* | -1.3 | 0.5[16.7 µM]
C/C=C/c1ccc([C@H]2[C@@H](CNC(C)C)N(C(=O)c3ccccc3)[C@H]2CO)cc1 | nt | nt | -0.7 | -1.7 | 14.3[16.7 µM]
COCC#Cc1ccc([C@H]2[C@@H](CO)N3CCCCN(C(=O)CN(C)C)C[C@H]23)cc1 | nt | nt | -2.2 | 0.2 | 9.6[16.7 µM]
COc1cc(NC(=O)c2cc(-c3ccc4c(c3)OCO4)on2)cc(OC)c1OC | -2.5 | 1.5 | 1.1 | 1.5 | -18.9
COc1ccccc1-c1cnc2c(c1)C(=O)N([C@@H](C)CO)C[C@H](C)[C@@H](CN(C)Cc1ccncc1)O2 | nt | nt | -1.2 | -5.6 | -6.9[16.7 µM]
COc1ccc([C@H]2C[C@@H](O)[C@H](n3cc(C4CC4)nn3)CN2C(=O)c2cccs2)cc1 | nt | nt | 0.5 | 2.2 | -2.8
CC(CN1CCN(C)CC1)OC(=O)c1cccc(Cl)c1 (stereo unspecified) | nt | 157.4* | 3.4 | -3.4 | -13.2
O=C1CCCS(=O)(=O)c2ccccc21 | -1.5 | -1.5 | 2.2 | 1.4 | 171.5*
COc1cc(NC(=O)CSc2nccc(C)n2)c(C)cc1[N+](=O)[O-] | -0.5 | -2.5 | nt | nt | nt
CCN(C(=O)c1ccc(NC(=O)c2ccco2)cc1)c1ccccc1 | -1.0 | 56.7* | -0.4 | 4.3 | -9.7
COc1cc(C(=O)NCCCN2CCCC2=O)cc(Br)c1OCc1ccccc1 | 0.2 | -7.1 | 5.2 | 1.0 | nt
O=C(NC1CCCC1)C1CCCN(S(=O)(=O)c2ccc(-n3cnnn3)cc2)C1 (stereo unspecified) | nt | 33.5* | -0.7 | -2.7 | 1.7
O=C1C2C3CC(C(Br)C3Br)C2C(=O)N1c1ccccn1 (stereo unspecified) | -0.7 | 44.1* | -0.7 | -5.1 | -9.4
COc1ccc(NC(=O)N2CCCCCC2)c(OC)c1 | -2.5 | nt | -2.9 | -1.6 | nt
C[C@@H]1CN([C@H](C)CO)C(=O)c2cc(-c3cccnc3)cnc2O[C@@H]1CN(C)C(=O)Nc1ccc(C(F)(F)F)cc1 | nt | nt | 5.8 | -1.6 | -4.0[16.7 µM]
SMILES | CAL PDZ FP-1 | CAL PDZ FP-2 | Cneo AK release | PglD DTNB | miR-122 sensor
O=C(C[C@H]1CC[C@H]2[C@@H](COC[C@@H](O)CN2S(=O)(=O)c2ccc(Cl)cc2)O1)N[C@H]1CCN(Cc2ccccc2)C1 | nt | nt | 3.5 | -0.4 | -7.1[16.7 µM]
O=C(Nc1nc2ccsc2c(=O)s1)c1ccco1 | nt | nt | -0.3 | -1.0 | -10.9
CC(=O)Nc1c(C#N)c(-c2ccccc2)c(C#N)c(=O)n1-c1ccc(C)cc1 | nt | nt | -1.6 | -1.8 | -2.7
COC(=O)C[C@@H]1C[C@@H]2c3cc(N(C)C)ccc3O[C@@H]2[C@@H](CO)O1 | nt | nt | 0.5 | -0.8 | -5.1[16.7 µM]
COC(=O)[C@H]1[C@H](CO)[C@H]2Cn3c(ccc(-c4ccccc4F)c3=O)[C@H]2N1Cc1cccnc1 | nt | nt | -0.6 | -0.4 | 3.2[16.7 µM]
CCN1CCN(c2ncc3c(n2)CC(c2cc(OC)c(OC)c(OC)c2)CC3=O)CC1 (stereo unspecified) | -0.6 | 49.6* | nt | nt | -1.9
O=C(N[C@H]1C=C[C@@H](CC(=O)N2CCCCC2)O[C@H]1CO)c1ccc2c(c1)OCO2 | nt | nt | -3.5 | 15.8* | nt
